The values below come from PMC4981499 (Nature, 2014).

The subject of assay [1] is NDM-1-positive K. pneumoniae N11-2218. Put plainly: Mouse systemic infection, organ bacterial load. The assay is classed as in vivo, CD1 mice. Particulars: s.c., spleen burden 48 h after infection. The method in brief:
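Female CD1 mice, 7–9 weeks, infected i.p. with 2×10⁶ cfu K. pneumoniae N11-2218. Treated s.c. 30 minutes post infection with test compound, meropenem, their combination, or PBS. Euthanized at 48 h; spleen and liver were homogenized in PBS, serially diluted and plated on Brilliant Green agar for cfu counts.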

A further assay has as its system K. pneumoniae N11-2218. As to the kind of experiment: MIC. The assay is classed as cell-based. The following applies: meropenem alone; K. pneumoniae N11-2218 (CRE). The method in brief: (§1)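 Checkerboard microdilution with 8 concentrations each of meropenem and test compound in serial ½ dilutions, run in duplicate, and the mean was used. MIC was the lowest concentration with no growth. Each FIC was the concentration in the presence of the co-compound in a no-growth well divided by that compound's MIC; the FIC index is the sum of the two FICs.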

The next assay has as its system E. coli BW25113. Put plainly: MIC. The assay is classed as cell-based. The following applies: Escherichia coli. Put shortly: as §1
The test system of assay [2] is NDM-1-positive K. pneumoniae N11-2218. Put plainly: Mouse lethal systemic infection, survival. The assay is classed as in vivo, CD1 mice. The following applies: meropenem (10 mg/kg) alone or AMA (30 mg/kg) alone, single s.c. dose. The method in brief: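 Female CD1 mice, 7–9 weeks, randomized 5 per cage. Infected i.p. with 5×10⁷ cfu K. pneumoniae N11-2218. A single s.c. dose was given 30 minutes post infection: meropenem 10 mg/kg, test compound 30 mg/kg, their combination, or PBS. Mice were monitored for endpoint until day 4. Preparation, infection and processing were done by two independent investigators for blinding.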

Molecules are shown by their SMILES. Converted amounts (≈) assume the structure as drawn.

`C[C@@H](O)[C@H]1C(=O)N2C(C(=O)O)=C(S[C@@H]3CN[C@H](C(=O)N(C)C)C3)[C@H](C)[C@H]12` [meropenem]: in assay [1], the “Response of infection to meropenem monotherapy” value is “resistant to meropenem monotherapy at doses below 50 mg/kg”. For the same compound, the MIC (as a rule, the lowest concentration that inhibits growth of the organism) with K. pneumoniae N11-2218 was 32 µg/mL (≈ 83.4 µM); with E. coli BW25113 it was 0.008 to 0.016 µg/mL (≈ 0.0209 to 0.0417 µM). In addition, in assay [2], the “Prevention of lethal infection by monotherapy” value is listed as “unable to prevent lethal infection”.
